# Data: ChEMBL document CHEMBL1132932, “Design of a Gag pentapeptide analogue that binds human cyclophilin A more efficiently than the entire capsid protein: new insights for the development of novel anti-HIV-1 drugs” (J Med Chem, 2000)
# Starred links: 1 amine or outer side, 2 acyl side, 3 side chain; linkers in the order of their positions; H or OH if unused. Non-standard residues stand in square brackets, D forms with d. Residues, ends and D or L forms follow the SMILES beside them. *: point of attachment. Desaminohistidyl = O=C(CCc1c[nH]cn1)*; NHCH2CHPh2 = c1ccc(C(CN*)c2ccccc2)cc1; NHCHPh2 = c1ccc(C(N*)c2ccccc2)cc1; pNA = O=[N+]([O-])c1ccc(N*)cc1; NHPhenethyl = c1ccc(CCN*)cc1; Suc = O=C(CCC(=O)[*:2])[*:1]; Isovaleryl = CC(C)CC(=O)*; Ac5c = NC1(C(=O)O)CCCC1; Api = NC1(C(=O)O)CCNCC1; Aib = CC(C)(N)C(=O)O; NHBn = c1ccc(CN*)cc1
# Target: T1, Peptidyl-prolyl cis-trans isomerase A (Homo sapiens, UniProt P62937)
# Assay: % inhibition of competitive binding, at 500 uM, against hCyp-18 PPIase activity using uncoupled assay
# Target sequence in this assay (P62937 whole entry, looked up): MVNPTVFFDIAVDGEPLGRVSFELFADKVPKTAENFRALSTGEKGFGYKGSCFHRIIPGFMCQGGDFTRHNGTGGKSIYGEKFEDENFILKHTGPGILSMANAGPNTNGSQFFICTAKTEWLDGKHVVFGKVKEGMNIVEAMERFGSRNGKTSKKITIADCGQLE
row,Compound,inhibition [%]
1,CC[C@H](C)[C@H](NC(=O)[C@@H]1CCCN1C(=O)CNC(=O)[C@H](C)NC(=O)[C@H](Cc1c[nH]cn1)NC(=O)[C@@H](NC(C)=O)C(C)C)C(=O)NCCc1ccccc1 (Ac-VHAGPI-NHPhenethyl),55
2,C[C@H](NC(=O)CCC(=O)O)C(=O)N[C@@H](C)C(=O)N1CCC[C@H]1C(=O)N[C@@H](Cc1ccccc1)C(=O)Nc1ccc([N+](=O)[O-])cc1 (Suc-AAPF-pNA),38
3,CC[C@H](C)[C@H](NC(=O)[C@@H]1CCCN1C(=O)CNC(=O)[C@H](C)NC(=O)[C@H](Cc1c[nH]cn1)NC(=O)[C@@H](NC(C)=O)C(C)C)C(=O)NCC(c1ccccc1)c1ccccc1 (Ac-VHAGPI-NHCH2CHPh2),54

# Target: T1, Peptidyl-prolyl cis-trans isomerase A
# Assay: 50% inhibitory concentration of competitive binding against human Peptidyl-prolyl isomerase activity using uncoupled assay
# Procedure, shortened: (§1)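 Recombinant human hCyp-18 (expressed in E. coli M15, ion-exchange purified), 16 nM in 35 mM Hepes pH 7.8, preincubated 2 min with peptides added from DMSO stocks (100 µM to 100 mM). Substrate Suc-Ala-Ala-Pro-Phe-DFA in TFE/0.47 M LiCl added to a final 200 µM. Uncoupled cis/trans isomerization followed by absorbance at 246 nm, 10 °C, over 6 min. Pseudo-first-order k_obs taken from 0.05–0.5 min data, activity expressed relative to uncatalyzed rate, n = 2.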
# Target sequence in this assay (P62937 whole entry): as the sequence (P62937 whole entry, looked up) above
row,Compound,IC50 [µM]
1,CC[C@H](C)[C@H](NC(=O)[C@@H]1CCCN1C(=O)CNC(=O)[C@H](C)NC(=O)[C@H](Cc1c[nH]cn1)NC(=O)[C@@H](NC(=O)CCC(=O)O)C(C)C)C(=O)N[C@@H](C)C(N)=O (Suc-VHAGPIA-NH2),1000
2,CC(=O)N[C@H](C(=O)N[C@@H](Cc1cnc[nH]1)C(=O)N[C@@H](C)C(=O)NCC(=O)N1CCC[C@H]1C(=O)N[C@@H](CCC(N)=O)C(=O)N[C@@H](C)C(N)=O)C(C)C,1300
3,CC[C@H](C)[C@H](NC(=O)[C@@H]1CCCN1C(=O)CNC(=O)[C@H](C)NC(=O)[C@H](Cc1c[nH]cn1)NC(C)=O)C(=O)NCc1ccccc1 (Ac-HAGPI-NHBn),280
4,CC[C@H](C)[C@H](NC(=O)[C@@H]1CCCN1C(=O)CNC(=O)[C@H](C)NC(=O)CCc1cnc[nH]1)C(=O)NCc1ccccc1 (Desaminohistidyl-AGPI-NHBn),> 10000
5,Ac-VQAGPIA-NH2,2500
6,CC[C@H](C)[C@H](NC(=O)[C@@H]1CCCN1C(=O)CNC(=O)C(C)(C)NC(=O)[C@H](Cc1c[nH]cn1)NC(=O)[C@@H](NC(C)=O)C(C)C)C(=O)N[C@@H](C)C(N)=O,760
7,CC[C@H](C)[C@H](NC(=O)[C@@H]1CCCN1C(=O)CNC(=O)[C@H](C)NC(=O)[C@H](Cc1cnc[nH]1)NC(=O)[C@@H](N)C(C)C)C(=O)NCc1ccccc1 (H-VHAGPI-NHBn),260
8,CC(=O)N[C@H](C(=O)N[C@@H](Cc1c[nH]cn1)C(=O)N[C@@H](C)C(=O)NCC(=O)N1CCC[C@H]1C(=O)N[C@H](C(=O)N[C@H](C)C(N)=O)c1ccccc1)C(C)C,820
9,CC(=O)N[C@H](C(=O)N[C@@H](Cc1c[nH]cn1)C(=O)N[C@@H](C)C(=O)NCC(=O)N1CCC[C@H]1C(=O)NCC(=O)N[C@@H](C)C(N)=O)C(C)C,2800
10,CC(=O)N[C@H](C(=O)N[C@@H](Cc1cnc[nH]1)C(=O)N[C@@H](C)C(=O)NCC(=O)N1CCC[C@H]1C(=O)N[C@@H](C(=O)N[C@H](C)C(N)=O)c1ccccc1)C(C)C,970
11,CC(=O)N[C@H](C(=O)N[C@@H](Cc1c[nH]cn1)C(=O)N[C@@H](C)C(=O)NCC(=O)N1CCC[C@H]1C(=O)NC(C)(C)C(=O)N[C@@H](C)C(N)=O)C(C)C (Ac-VHAGP[Aib]A-NH2),> 10000
12,CC[C@H](C)[C@H](NC(=O)[C@@H]1CCCN1C(=O)CNC(=O)[C@H](C)NC(=O)[C@H](Cc1c[nH]cn1)NC(=O)[C@@H](N)C(C)C)C(=O)N[C@@H](C)C(N)=O,2100
13,CC(=O)N[C@H](C(=O)N[C@@H](Cc1cnc[nH]1)C(=O)N[C@@H](C)C(=O)NCC(=O)N1CCC[C@H]1C(=O)NC1(C(=O)N[C@@H](C)C(N)=O)CCCC1)C(C)C (Ac-VHAGP[Ac5c]A-NH2),680
14,CC[C@H](C)[C@H](NC(=O)[C@@H]1CCCN1C(=O)CNC(=O)[C@H](C)NC(=O)[C@H](Cc1cnc[nH]1)NC(=O)[C@@H](NC(C)=O)C(C)C)C(=O)N[C@@H](C)C(N)=O,850
15,CC(C)CC(=O)N[C@@H](Cc1c[nH]cn1)C(=O)NC(C)(C)C(=O)NCC(=O)N1CCC[C@H]1C(=O)NC1(C(=O)NCc2ccccc2)CCCC1 (Isovaleryl-H[Aib]GP[Ac5c]-NHBn),500
16,CC[C@H](C)[C@H](NC(=O)[C@@H]1CCCN1C(=O)CNC(=O)[C@H](C)NC(=O)[C@H](Cc1cnc[nH]1)NC(=O)CC(C)C)C(=O)NCc1ccccc1 (Isovaleryl-HAGPI-NHBn),6
17,CC(C)CC(=O)N[C@@H](Cc1cnc[nH]1)C(=O)N[C@@H](C)C(=O)NCC(=O)N1CCC[C@H]1C(=O)NC1(C(=O)NCc2ccccc2)CCCC1 (Isovaleryl-HAGP[Ac5c]-NHBn),90
18,CC[C@H](C)[C@H](NC(=O)[C@@H]1CCCN1C(=O)CNC(=O)[C@H](C)NC(=O)[C@H](Cc1c[nH]cn1)NC(=O)[C@@H](NC(C)=O)C(C)C)C(=O)NCc1ccccc1 (Ac-VHAGPI-NHBn),115
19,CC[C@H](C)[C@H](NC(=O)[C@@H]1CCCN1C(=O)CNC(=O)C(C)(C)NC(=O)[C@H](Cc1cnc[nH]1)NC(=O)CC(C)C)C(=O)NCc1ccccc1 (Isovaleryl-H[Aib]GPI-NHBn),> 10000
20,CC(=O)N[C@H](C(=O)N[C@@H](Cc1c[nH]cn1)C(=O)N[C@@H](C)C(=O)NCC(=O)N1CCC[C@H]1C(=O)NC1(C(=O)N[C@@H](C)C(N)=O)CCNCC1)C(C)C (Ac-VHAGP[Api]A-NH2),> 10000
21,CC(=O)N[C@H](C(=O)N[C@@H](Cc1cnc[nH]1)C(=O)N[C@@H](C)C(=O)NCC(=O)N1CCC[C@H]1C(=O)N[C@H](C(=O)N[C@@H](C)C(N)=O)C(C)C)C(C)C,1500
22,CC[C@H](C)[C@H](NC(=O)[C@@H]1CCCN1C(=O)CNC(=O)[C@H](C)NC(=O)[C@H](Cc1c[nH]cn1)NC(=O)[C@@H](NC(C)=O)C(C)C)C(=O)NC(c1ccccc1)c1ccccc1 (Ac-VHAGPI-NHCHPh2),1500

# Target: T1, Peptidyl-prolyl cis-trans isomerase A
# Assay: % inhibition of competitive binding, at 500 uM, against human Peptidyl-prolyl isomerase
# Procedure, shortened: as §1
# Target sequence in this assay (P62937 whole entry, looked up): as above
row,Compound,inhibition [%]
1,CC(=O)N[C@H](C(=O)N[C@@H](Cc1c[nH]cn1)C(=O)N[C@@H](C)C(=O)NCC(=O)N1CCC[C@H]1C(=O)N[C@@H](C(=O)N[C@H](C)C(N)=O)c1ccccc1)C(C)C,37
2,CC[C@H](C)[C@H](NC(=O)[C@@H]1CCCN1C(=O)CNC(=O)[C@H](C)NC(=O)[C@H](Cc1c[nH]cn1)NC(=O)[C@@H](NC(=O)CCC(=O)O)C(C)C)C(=O)N[C@@H](C)C(N)=O (Suc-VHAGPIA-NH2),13
3,CC(C)CC(=O)N[C@@H](Cc1c[nH]cn1)C(=O)N[C@@H](C)C(=O)NCC(=O)N1CCC[C@H]1C(=O)NC1(C(=O)NCc2ccccc2)CCCC1 (Isovaleryl-HAGP[Ac5c]-NHBn),57
4,CC[C@H](C)[C@H](NC(=O)[C@@H]1CCCN1C(=O)CNC(=O)[C@H](C)NC(=O)[C@H](Cc1c[nH]cn1)NC(C)=O)C(=O)NCc1ccccc1 (Ac-HAGPI-NHBn),55
5,CC(=O)N[C@H](C(=O)N[C@@H](Cc1c[nH]cn1)C(=O)N[C@@H](C)C(=O)NCC(=O)N1CCC[C@H]1C(=O)N[C@@H](CCC(N)=O)C(=O)N[C@H](C)C(N)=O)C(C)C,15
6,CC[C@H](C)[C@H](NC(=O)[C@@H]1CCCN1C(=O)CNC(=O)[C@H](C)NC(=O)[C@H](Cc1c[nH]cn1)NC(=O)[C@@H](N)C(C)C)C(=O)NCc1ccccc1 (H-VHAGPI-NHBn),59
7,CC[C@H](C)[C@H](NC(=O)[C@@H]1CCCN1C(=O)CNC(=O)[C@H](C)NC(=O)CCc1c[nH]cn1)C(=O)N[C@H](C)C(N)=O,20
8,CC(=O)N[C@H](C(=O)N[C@@H](Cc1c[nH]cn1)C(=O)N[C@@H](C)C(=O)NCC(=O)N1CCC[C@H]1C(=O)N[C@H](C(=O)N[C@H](C)C(N)=O)c1ccccc1)C(C)C,43
9,CC[C@@H](C)[C@@H](NC(=O)[C@@H]1CCCN1C(=O)CNC(=O)[C@H](C)NC(=O)[C@H](Cc1c[nH]cn1)NC(=O)[C@@H](NC(C)=O)C(C)C)C(=O)N[C@H](C)C(N)=O,19
10,CC[C@@H](C)[C@@H](NC(=O)[C@@H]1CCCN1C(=O)CNC(=O)C(C)(C)NC(=O)[C@H](Cc1c[nH]cn1)NC(=O)[C@@H](NC(C)=O)C(C)C)C(=O)N[C@H](C)C(N)=O,45
11,CC[C@H](C)[C@H](NC(=O)[C@@H]1CCCN1C(=O)CNC(=O)[C@H](C)NC(=O)[C@@H](N)Cc1c[nH]cn1)C(=O)N[C@H](C)C(=O)O,15
12,CC[C@H](C)[C@H](NC(=O)[C@@H]1CCCN1C(=O)CNC(=O)[C@H](C)NC(=O)[C@H](Cc1c[nH]cn1)NC(=O)[C@@H](N)C(C)C)C(=O)N[C@H](C)C(N)=O,11
13,CC(=O)N[C@H](C(=O)N[C@@H](Cc1c[nH]cn1)C(=O)N[C@@H](C)C(=O)NCC(=O)N1CCC[C@H]1C(=O)NCC(=O)N[C@H](C)C(N)=O)C(C)C,28
14,CC[C@H](C)[C@H](NC(=O)[C@@H]1CCCN1C(=O)CNC(=O)[C@H](C)NC(=O)[C@H](Cc1c[nH]cn1)NC(=O)CC(C)C)C(=O)NCc1ccccc1 (Isovaleryl-HAGPI-NHBn),99
15,CC(C)CC(=O)N[C@@H](Cc1c[nH]cn1)C(=O)NC(C)(C)C(=O)NCC(=O)N1CCC[C@H]1C(=O)NC1(C(=O)NCc2ccccc2)CCCC1 (Isovaleryl-H[Aib]GP[Ac5c]-NHBn),50
16,CC(=O)N[C@H](C(=O)N[C@@H](Cc1c[nH]cn1)C(=O)N[C@@H](C)C(=O)NCC(=O)N1CCC[C@H]1C(=O)N[C@H](C(=O)N[C@H](C)C(N)=O)C(C)C)C(C)C,31
17,CC[C@H](C)[C@H](NC(=O)[C@@H]1CCCN1C(=O)CNC(=O)[C@H](C)NC(=O)[C@H](Cc1c[nH]cn1)NC(=O)[C@@H](NC(C)=O)C(C)C)C(=O)NCc1ccccc1 (Ac-VHAGPI-NHBn),88
18,CC[C@H](C)[C@H](NC(=O)[C@@H]1CCCN1C(=O)CNC(=O)[C@H](C)NC(=O)[C@H](Cc1c[nH]cn1)NC(=O)[C@@H](NC(C)=O)C(C)C)C(=O)NC(c1ccccc1)c1ccccc1 (Ac-VHAGPI-NHCHPh2),38
19,CC[C@H](C)[C@H](NC(=O)[C@@H]1CCCN1C(=O)CNC(=O)[C@H](C)NC(=O)[C@H](Cc1c[nH]cn1)NC(=O)CC(C)C)C(=O)N[C@H](C)C(N)=O,76

# Target: T1, Peptidyl-prolyl cis-trans isomerase A
# Assay: % inhibition of competitive binding, at 500 uM, against human Peptidyl-prolyl isomerase activity using uncoupled assay
# Target sequence in this assay (P62937 whole entry, looked up): as above
row,Compound,inhibition [%]
1,CC(=O)N[C@H](C(=O)N[C@@H](Cc1c[nH]cn1)C(=O)N[C@@H](C)C(=O)NCC(=O)N1CCC[C@H]1C(=O)NC1(C(=O)N[C@@H](C)C(N)=O)CCCC1)C(C)C (Ac-VHAGP[Ac5c]A-NH2),52
